From PubChem
Rows were chosen to be rich in hits. Some 2.3% of all compounds tested hit in one or more screens of this group.
TRPC6 act: mouse TRPC6 channel activation | Q61143 | HEK293-TRPC6 membrane potential dye fluorescence; active compounds read high | B-score at 10 µM | hit rate 0.13% among 310,000 | AID 2550;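 active = B-score of the integrated fluorescence ratio above library mean plus 3 SD, and starting fluorescence ratio within library mean plus 5 SD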;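 note: higher score means more depolarization so channel activation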
TRPC4 act: TRPC4 (mouse) channel activation | Q9QUQ5 | HEK293 TRPC4beta/mu-opioid, Fluo4 calcium fluorescence; active compounds read high | B-score at 10 µM | hit rate 0.49% among 310,000 | AID 2237;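 active = B-score above 5 SD of library B-scores, and initial fluorescence ratio not above library mean plus 5 SD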;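 note: positive B-score marks a calcium rise read as TRPC4 activation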
Target sequence (Q9QUQ5 whole entry, looked up): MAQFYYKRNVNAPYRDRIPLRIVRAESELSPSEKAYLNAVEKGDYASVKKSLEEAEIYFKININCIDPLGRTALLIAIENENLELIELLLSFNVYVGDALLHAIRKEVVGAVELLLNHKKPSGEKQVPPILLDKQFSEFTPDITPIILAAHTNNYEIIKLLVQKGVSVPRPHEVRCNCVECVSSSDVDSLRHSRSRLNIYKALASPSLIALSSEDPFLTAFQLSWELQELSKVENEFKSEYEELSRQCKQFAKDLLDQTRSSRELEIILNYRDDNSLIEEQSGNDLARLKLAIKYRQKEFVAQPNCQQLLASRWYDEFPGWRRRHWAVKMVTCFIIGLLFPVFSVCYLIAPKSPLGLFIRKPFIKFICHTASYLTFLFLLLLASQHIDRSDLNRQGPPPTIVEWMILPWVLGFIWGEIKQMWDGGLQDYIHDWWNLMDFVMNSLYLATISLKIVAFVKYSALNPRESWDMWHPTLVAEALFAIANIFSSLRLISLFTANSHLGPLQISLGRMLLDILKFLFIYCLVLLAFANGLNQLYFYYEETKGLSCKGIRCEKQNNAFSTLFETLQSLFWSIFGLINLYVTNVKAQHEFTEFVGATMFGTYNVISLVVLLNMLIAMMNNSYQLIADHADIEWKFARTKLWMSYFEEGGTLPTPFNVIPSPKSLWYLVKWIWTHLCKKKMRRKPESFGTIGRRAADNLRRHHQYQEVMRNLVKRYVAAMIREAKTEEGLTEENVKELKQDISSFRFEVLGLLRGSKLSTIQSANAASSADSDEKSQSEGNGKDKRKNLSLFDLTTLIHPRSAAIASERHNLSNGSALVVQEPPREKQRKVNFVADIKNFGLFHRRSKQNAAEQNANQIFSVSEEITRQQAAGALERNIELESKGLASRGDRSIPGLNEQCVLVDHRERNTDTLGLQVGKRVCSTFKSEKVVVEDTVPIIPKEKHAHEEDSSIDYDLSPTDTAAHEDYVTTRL
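system = HEK293 cells stably co-expressing mouse TRPC4beta and mu-opioid receptor | schedule = Fluo4 dye loading 45 min at room temperature, 110 s recording | measure = B-scored integrated calcium fluorescence ratio | signal = Fluo4 calcium-sensitive dye fluorescence, kinetic, 1 Hz baseline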
TRPC4 PAM: TRPC4 (mouse) allosteric potentiation | Q9QUQ5 | HEK293 TRPC4beta/mu-opioid, DAMGO EC20, Fluo-4 Ca2+ flux; active compounds read high | B-score at 10 µM | hit rate 0.42% among 310,000;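 active = B-score of calcium response area above 5 SD of library B-scores, with initial fluorescence ratio within 5 SD of library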;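 note: B-score of integrated fluorescence ratio over time as area under calcium response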
TRPC4 inh: blocks the mouse TRPC4 cation channel. HEK293 TRPC4beta/mu-opioid, DAMGO-evoked Fluo4 calcium flux; active compounds read low. B-score at 10 µM. hit rate 0.39% among 300,000;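 active = B-score over 3 SD under the library average, no early fluorescence shift, positive overall ratio signal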
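material = TRPC4beta/mu-opioid receptor HEK293 cell line | probe or stimulus = sequential submaximal and maximal DAMGO stimulation | compound dosing = one concentration per compound | measured by = Fluo4 Ca2+ flux fluorescence | evaluation = integrated fluorescence ratio relative to baseline, converted to per-well B score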
TRPC6 inhibitor: inhibitors of mouse TRPC6 channel | HEK293-TRPC6, membrane potential dye, ACh-evoked depolarization; active compounds read low | hit rate 1.1% among 310,000 | Q61143 | B-score at 10 µM;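 active = B-score under library mean minus 3 SD, initial fluorescence not abnormally high, positive integrated signal ratio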;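 note: B-score derived from integrated fluorescence ratio over the kinetic read; more negative B-score means stronger inhibition of depolarization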
TRPC4 sel inh 2: mouse TRPC4 off-target activity of TRPC6 inhibitors, second screen. hit rate 42% among 920. AID 2776. HEK293 TRPC4/MOR, membrane potential dye fluorescence; channel activated by saturating DAMGO dose. shares compounds with TRPC6 inhibitor. inhibition, % at 10 µM;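 active = compounds whose fluorescence signal differed from control wells by over 3 SD, either direction, in both duplicate plates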
TRPC4 spec: mouse TRPC4 off-target activity of TRPC6 inhibitors | AID 2777 | hit rate 61% among 920 | shares compounds with TRPC6 inhibitor | activity change, negative = inhibition, % at 10 µM | HEK293 TRPC4/mu-opioid, membrane potential fluorescence;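 active = rise or fall in signal beyond 3 SD of buffer-only wells in both replicate plates, either sign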;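 note: integrated kinetic ratio of fluorescence range over baseline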
HEK293 MPD ctr 2-1: second check of TRPC6 inhibitor effects in parental HEK293 cells | hit rate 31% among 920 | parental HEK293 membrane potential dye fluorescence; maximal acetylcholine challenge after compound addition | AID 2779 | shares compounds with TRPC6 inhibitor | signal change vs control, % at 10 µM;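 active = membrane potential signal moving either way by over 3 SD of the maximum-effect control, in both duplicate plates, meaning non-specific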
HEK293 MPD ctr-1: counter-screen for TRPC6 inhibitors: effect in parental HEK293 cells; shares compounds with TRPC6 inhibitor; parental HEK293 membrane potential dye fluorescence; membrane potential signal change, % at 10 µM; hit rate 60% among 920; AID 2780;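 active = membrane potential signal shifting up or down by more than 3 SD of buffer-only wells, on both duplicate plates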
HEK293 MPD ctr-2: checks TRPC6 modulator effects in parental HEK293 cells; shares compounds with TRPC6 inhibitor; membrane potential dye fluorescence; hit rate 51% among 2,400; membrane potential signal change, % at 10 µM;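 active = membrane potential signal moves up or down beyond 5 SD from buffer-only wells, on both duplicate plates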
HEK293 MPD ctr 2-2: parental HEK293 nonspecific activity of TRPC6 modulators, second screen; shares compounds with TRPC6 inhibitor; membrane potential dye fluorescence; after compound, maximal acetylcholine stimulation; inhibition, % at 10 µM; hit rate 14% among 2,400;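 active = membrane potential signal drops by more than 5 SD from the mean control signal, in both duplicate plates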;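 note: plate controls were acetylcholine ECmax control wells for no effect and buffer only wells for full effect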
TRPC4 ctr mod: tests whether TRPC6 modulators also affect mouse TRPC4; shares compounds with TRPC6 inhibitor; HEK293 TRPC4/mu-opioid, membrane potential fluorescence; percent change from control (negative = decrease, positive = increase), % at 10 µM; hit rate 69% among 2,400; AID 488927;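 active = membrane potential signal moved up or down beyond 5 SD of buffer control wells, in both duplicate plates, actives on both sides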;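 note: plate controls were assay buffer wells for no effect and DAMGO maximal-effect wells for full effect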
TRPC4/MOR inh 2: mouse TRPC4 off-target activity of TRPC6 modulators, second screen. AID 488928. shares compounds with TRPC6 inhibitor. HEK293 TRPC4/mu-opioid, membrane potential dye fluorescence; stimulated with maximal-effect DAMGO. hit rate 55% among 2,400. inhibition, % at 10 µM;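 active = drop in membrane potential signal beyond 5 SD of the control wells in both duplicate plates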;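 note: TRPC4 counter screen for TRPC6 hits run under conditions tuned for TRPC6 not TRPC4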
TRPC6 block conf: confirmation of mouse TRPC6 inhibitors | shares compounds with TRPC6 inhibitor | hit rate 43% among 3,300 | AID 488960 | HEK293-TRPC6, membrane potential dye, ACh-evoked depolarization | inhibition, % at 10 µM;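 active = fluorescence ratio falls more than 5 SD below the full-stimulation control mean, in both duplicate runs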;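 note: integrated fluorescence ratio of peak minus minimum over baseline after agonist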
TRPC6 act confirm: confirmation of mouse TRPC6 activators; shares compounds with TRPC6 inhibitor; HEK293-TRPC6 membrane potential dye fluorescence, FDSS; activation, % at 10 µM; hit rate 11% among 2,800;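 active = ratio signal rise beyond 5 SD above unstimulated control wells' mean, seen in both duplicate runs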;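 note: plate controls were buffer EC0 wells for no effect and acetylcholine ECmax response for full effect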
The depositor's hits bear a star; i = inactive; + = active, no number.

SMILES | TRPC6 act | TRPC4 act | TRPC4 PAM | TRPC4 inh | TRPC6 inhibitor | others
CCc1cccc(OCCCCNCCCOC)c1 | i | i | i | i | i
CCOC(=O)C1Cc2c([nH]c3ccccc23)CN1 (stereo not drawn) | i | i | i | i | -8.6* | TRPC4 sel inh 2=i;TRPC4 spec=i;HEK293 MPD ctr 2-1=i;HEK293 MPD ctr-1=-0.1%*;TRPC6 block conf=i;TRPC6 act confirm=i
O=C(CSc1nnnn1C1CCCCC1)Nc1ccc(F)cc1 | i | i | i | i | i
Cc1ccc(Nc2nc(N3CCOCC3)c3ccccc3n2)cc1 | i | i | i | i | -5.3* | HEK293 MPD ctr-2=i;HEK293 MPD ctr 2-2=i;TRPC4 ctr mod=-22%*;TRPC4/MOR inh 2=55%*;TRPC6 block conf=i;TRPC6 act confirm=i
CCN1CCC(NC(=O)Nc2ccc(F)cc2)CC1 | i | i | i | i | i
Clc1ccc(-c2nc(NCCCN3CCOCC3)c3ccccc3n2)cc1 | i | i | i | i | -6.7* | TRPC4 sel inh 2=72%*;TRPC4 spec=-24%*;HEK293 MPD ctr 2-1=i;HEK293 MPD ctr-1=-328%*;TRPC6 block conf=61%*;TRPC6 act confirm=i
Cc1oc(-c2ccc(Cl)cc2)nc1CN1CCC(C(=O)NCC2CCCO2)CC1 (stereo not drawn) | i | i | i | i | i
CCOC(=O)C1CCN(Cc2cnc(Oc3ccc(C(C)(C)C)cc3)s2)CC1 | 12* | i | i | i | -6.5* | HEK293 MPD ctr-2=i;HEK293 MPD ctr 2-2=i;TRPC4 ctr mod=8.5%*;TRPC4/MOR inh 2=i;TRPC6 block conf=52%*;TRPC6 act confirm=83%*
CC(=O)Nc1ccc(S(=O)(=O)NCCC(=O)Nc2cccc(Cl)c2)cc1 | i | i | i | i | i
CC(=O)N1CCCc2ccc(NS(=O)(=O)c3ccc(C)c(C)c3)cc21 | i | i | i | i | i
O=C(NCCN1CCN(c2ccccc2)CC1)c1cccn2c(=O)c3ccccc3nc12 | i | i | i | i | i
CCc1noc(C)c1C(=O)Nc1ccc(S(=O)(=O)N2CCCCC2)cc1 | i | i | i | i | i
Cc1cc(N2CCN(C)CC2)nc2ccc(NC(=O)CCC(=O)N3CCN(c4ccc([N+](=O)[O-])cc4)CC3)cc12 | 12* | i | i | i | i | HEK293 MPD ctr-2=237%*;HEK293 MPD ctr 2-2=i;TRPC4 ctr mod=44%*;TRPC4/MOR inh 2=i;TRPC6 block conf=i;TRPC6 act confirm=84%*
Cc1cc2nc3s/c(=C/c4ccc(-c5ccccc5C(=O)O)o4)c(=O)n3c2cc1C | 56* | 143* | 12* | i | i | HEK293 MPD ctr-2=+;HEK293 MPD ctr 2-2=i;TRPC4 ctr mod=395%*;TRPC4/MOR inh 2=i;TRPC6 block conf=i;TRPC6 act confirm=720%*
CN(C)C/C=C/C(O)(c1ccccc1)c1ccccc1 | i | i | i | i | -7.6* | TRPC4 sel inh 2=i;TRPC4 spec=i;HEK293 MPD ctr 2-1=i;HEK293 MPD ctr-1=1.3%*;TRPC6 block conf=61%*;TRPC6 act confirm=i
Cc1ccccc1Nc1c(-c2ccncc2)nc2ccc(Cl)cn12 | i | i | i | i | -5.8* | HEK293 MPD ctr-2=i;HEK293 MPD ctr 2-2=i;TRPC4 ctr mod=-16%*;TRPC4/MOR inh 2=70%*;TRPC6 block conf=i;TRPC6 act confirm=i
CCCN(CCC)CCCNC(=S)Nc1ccc2nc(N3CCN(CC)CC3)cc(C)c2c1 | i | i | i | i | i
CCCCN(C)C(=O)c1nc2ccccn2c1CN1CCN(C(=O)c2cccs2)CC1 | i | i | i | i | i
COc1ccc(-c2nn(-c3ccccc3C)cc2CNCCc2cnc[nH]2)cc1F | i | i | i | i | i
Cc1[nH]c2ccccc2c1SCCN | i | i | i | i | i
C(#Cc1ccccc1)C[N+]1(CC#Cc2cccc3ccccc23)CCOCC1 | i | i | i | i | -5* | HEK293 MPD ctr-2=-78%*;HEK293 MPD ctr 2-2=i;TRPC4 ctr mod=-16%*;TRPC4/MOR inh 2=i;TRPC6 block conf=i;TRPC6 act confirm=i
Cc1cccnc1NC(=O)C(C)N1C(=O)c2ccccc2C1=O (stereo not drawn) | i | i | i | i | i
CCOC(=O)C(=O)N1CCN(c2nc(-c3ccc(Cl)cc3)cs2)CC1 | i | i | i | i | -6.2* | HEK293 MPD ctr-2=i;HEK293 MPD ctr 2-2=i;TRPC4 ctr mod=i;TRPC4/MOR inh 2=i;TRPC6 block conf=i;TRPC6 act confirm=i
C(#Cc1ccccc1)C[N+]1(CC#Cc2ccccc2)CCCCC1 | i | i | i | i | -9.1* | TRPC4 sel inh 2=i;TRPC4 spec=-0.2%*;HEK293 MPD ctr 2-1=i;HEK293 MPD ctr-1=0.7%*;TRPC6 block conf=66%*;TRPC6 act confirm=i
COc1ccc(-n2cnnc2SCC(=O)Nc2cc(S(=O)(=O)N3CCCCC3)ccc2C)cc1 | i | i | i | i | -6.1* | HEK293 MPD ctr-2=i;HEK293 MPD ctr 2-2=i;TRPC4 ctr mod=i;TRPC4/MOR inh 2=i;TRPC6 block conf=i;TRPC6 act confirm=i
CC(=O)N(CCC(Cc1ccccc1)c1ccc2c(c1)OCO2)Cc1ccccc1F (stereo not drawn) | i | i | i | i | i
CN(C)CC/C=C1/c2cc(F)ccc2Sc2ccc(Cl)cc21 | i | i | i | i | -5.3* | HEK293 MPD ctr-2=i;HEK293 MPD ctr 2-2=i;TRPC4 ctr mod=9.5%*;TRPC4/MOR inh 2=58%*;TRPC6 block conf=i;TRPC6 act confirm=i
CCN1C(=O)C(=Cc2cccc(OC)c2Oc2ccc([N+](=O)[O-])cc2[N+](=O)[O-])SC1=S | i | i | i | i | i
CCn1cc(C(=O)OCC(=O)N(C)C2CCS(=O)(=O)C2)c(=O)c2ccc(C)nc21 (stereo not drawn) | i | i | i | i | -5.4* | HEK293 MPD ctr-2=-269%*;HEK293 MPD ctr 2-2=i;TRPC4 ctr mod=-54%*;TRPC4/MOR inh 2=i;TRPC6 block conf=60%*;TRPC6 act confirm=i
Cc1ccc(Cl)cc1N1CCN(C(=O)c2ccc(NS(=O)(=O)c3c(C)noc3C)cc2)CC1 | i | i | i | i | -6.2* | HEK293 MPD ctr-2=i;HEK293 MPD ctr 2-2=i;TRPC4 ctr mod=i;TRPC4/MOR inh 2=i;TRPC6 block conf=70%*
